Screening data: PubChem, Johns Hopkins Ion Channel Center
RGS4 act: RGS4 potentiators or activators, primary screen, cell-based, HEK293 M3R inducible RGS4, calcium flux; B-score at 10 µM; AID 463111, 2010; 0.92% of 310,000 active; carbachol calcium flux Fluo4; stronger effect = lower value;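 active = B-score of the integrated calcium signal more than 4 SD below the library mean, with starting fluorescence not abnormally high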;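 also: negative B-score means reduced calcium response which marks RGS4 activation or potentiation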
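Detection: kinetic calcium fluorescence imaging with Fluo4-AM dye, 2 µM / Material: HEK293 cells with stable M3R and inducible RGS4 / Schedule: recording 10 s baseline at 1 Hz, 100 s post-agonist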
MrgX1 ag: agonists of human MrgX1 receptor, primary screen, HEK293 cells, Fluo-4 calcium flux; Mas-related G-protein coupled receptor member X1 (Homo sapiens), Q96LB2; Fluo-4 calcium fluorescence, agonist mode; stronger effect = higher value; B-score at 10 µM; 0.44% of 310,000 active; AID 588627, 2011;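 active = calcium response B-score plate-corrected fluorescence ratio at least 3 library SD, with starting fluorescence B-score inside 5 SD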
Target sequence (Q96LB2 whole entry, looked up): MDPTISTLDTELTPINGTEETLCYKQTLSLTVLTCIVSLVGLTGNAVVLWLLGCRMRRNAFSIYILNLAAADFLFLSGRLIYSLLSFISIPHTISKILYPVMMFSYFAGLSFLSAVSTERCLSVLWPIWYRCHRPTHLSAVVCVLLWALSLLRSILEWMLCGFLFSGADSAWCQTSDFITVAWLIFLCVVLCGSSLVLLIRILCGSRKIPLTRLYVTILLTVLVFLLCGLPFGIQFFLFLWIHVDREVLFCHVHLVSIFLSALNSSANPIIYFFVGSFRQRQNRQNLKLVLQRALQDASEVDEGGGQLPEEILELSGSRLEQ
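Material: MrgX1-expressing HEK293 cells / Dosing: compound as first of three additions / Incubation: overnight seeding, then 1 h dark dye loading / Signal: Fluo-4 NW calcium fluorescence / Evaluation: B-scored fluorescence response ratio / Benchmarks: positive and negative control wells on each plate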
MrgX1 PAM: positive allosteric modulators of MrgX1, primary screen, HEK293 cells, Fluo-4 calcium flux; B-score at 10 µM; FDSS; stronger effect = higher value; 0.63% of 310,000 active;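 active = plate-corrected calcium response at least 3 library SD above typical, normal starting fluorescence, not activating the receptor alone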;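 also: compound read alongside a low EC10 to EC30 dose of BAM8-22 agonist; peak minus trough fluorescence over baseline measured at the second addition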
RGS4 inh: RGS4 inhibitors, primary screen, cell-based, HEK293 M3R inducible RGS4, calcium flux | Fluo-4 calcium flux; stronger effect = higher value; triggered by carbachol at its EC20 | AID 463165, 2010 | 0.45% of 310,000 active | B-score at 10 µM;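 active = B-score, a plate-corrected calcium signal, over three deviations above library mean, with baseline fluorescence within five deviations of library mean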;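 also: RGS4 expression induced by doxycycline in cells with stable M3 receptor; B-score is computed from the integrated fluorescence ratio over baseline after carbachol; higher B-score means a larger calcium signal and so more RGS4 inhibition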
Target sequence (P49798 whole entry, looked up): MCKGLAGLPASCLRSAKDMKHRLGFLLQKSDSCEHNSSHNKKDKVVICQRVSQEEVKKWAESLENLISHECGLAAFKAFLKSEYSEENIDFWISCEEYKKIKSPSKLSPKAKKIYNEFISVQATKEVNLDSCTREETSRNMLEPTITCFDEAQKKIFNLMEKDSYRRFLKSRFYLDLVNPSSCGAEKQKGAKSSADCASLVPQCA
MrgX1 antagonist: antagonists of human MrgX1 receptor, primary screen, HEK293 cells, Fluo-4 calcium flux. B-score at 10 µM. Mas-related G-protein coupled receptor member X1 (Homo sapiens), Q96LB2. 1.3% of 310,000 active. AID 588676, 2011. BAM8-22 antagonism; stronger effect = lower value;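 active = calcium-response B-score plate-corrected more than 3 library SD below zero, starting fluorescence within 5 deviations, no agonist response on first addition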;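 also: peak minus trough fluorescence over baseline after final BAM8-22 challenge near maximal dose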
MrgX1 antag conf: MrgX1 receptor antagonists, duplicate retest, confirmation, HEK293 cells, Fluo-4 calcium flux; remaining BAM8-22 calcium response % of control (stronger effect = lower value), % at 10 µM; BAM8-22 calcium flux; stronger effect = lower value; shares compounds with MrgX1 antagonist; 19% of 2,300 active;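 active = remaining agonist calcium response no higher than 100% minus 3 SD of agonist-only control wells, with starting fluorescence near control levels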;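 also: agonist BAM8-22 given at a near maximal EC90 to ECmax level; peak minus minimum fluorescence divided by baseline after agonist addition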
HEK293 Ca flux: nonspecific calcium signal in parental HEK293, confirmation, counter-screen for MrgX1 antagonist project, parental HEK293 cells, Fluo-4 calcium flux; AID 624111, 2012; shares compounds with MrgX1 antagonist; Fluo-4 calcium fluorescence, FDSS; 2% of 4,000 active; fluorescence ratio F(max-min)/F0 at 10 µM;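 active = duplicate-averaged calcium fluorescence ratio at least three times the standard deviation of buffer wells, a nonspecific response in parental cells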
HEK293 Ca counter: calcium response in parental HEK293 cells, primary screen, counter-screen for MrgX1 allosteric activator project, cell-based, Fluo-4 calcium flux, duplicate; shares compounds with MrgX1 antagonist; Fluo-4 fluorescence ratio; stronger effect = higher value; fluorescence ratio F(max-min)/F0 at 10 µM; 0.4% of 4,000 active;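 active = calcium fluorescence ratio, averaged over duplicates, at least 3 SD of the buffer-well ratio, meaning a nonspecific response in receptor-free cells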;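 also: untransfected parental HEK293 lacking MrgX1 used as counterscreen for MrgX1 allosteric activators; fluorescence change taken during the second addition on a kinetic imager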
HEK293 Ca cntr2: calcium response in parental HEK293 cells, primary screen, counter-screen for MrgX1 agonist project, cell-based, Fluo-4 calcium flux, duplicate, agonist mode. fluorescence ratio F(max-min)/F0 at 10 µM. Fluo-4 calcium fluorescence (FDSS); stronger effect = higher value. 8.7% of 4,000 active. shares compounds with MrgX1 antagonist;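 active = calcium fluorescence ratio at least three times the spread of buffer wells, meaning a non-specific response in parental cells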
Numbers without * were called inactive. Rows were chosen to be rich in hits. Some 3.5% of all compounds tested hit in one or more screens of this group.

Results for CNC(=S)N/N=C/c1c(C)nn(-c2ccccc2)c1Cl ?
RGS4 act: inactive; MrgX1 ag: inactive; MrgX1 PAM: inactive; RGS4 inh: inactive; MrgX1 antagonist: inactive

How did CCOC(=O)c1ccc(-n2[nH]c(-c3ccccc3)cc2=O)cc1 do in these assays?
RGS4 act: inactive; MrgX1 ag: inactive; MrgX1 PAM: inactive; RGS4 inh: inactive; MrgX1 antagonist: -5.8*; MrgX1 antag conf: 71%*; HEK293 Ca flux: inactive; HEK293 Ca counter: inactive; HEK293 Ca cntr2: inactive

How did O=C(NCN1C(=O)C2C3C=CC(C3)C2C1=O)Nc1nncs1 (stereo not drawn) do in these assays?
RGS4 act: inactive; MrgX1 ag: inactive; MrgX1 PAM: inactive; RGS4 inh: inactive; MrgX1 antagonist: -4.6*; MrgX1 antag conf: 85%*; HEK293 Ca flux: inactive; HEK293 Ca counter: inactive; HEK293 Ca cntr2: inactive

What do the screens show for `CCSc1nnc(NC(=O)COc2ccccc2)s1`?
RGS4 act: inactive; MrgX1 ag: inactive; MrgX1 PAM: inactive; RGS4 inh: inactive; MrgX1 antagonist: inactive

How did COc1ccccc1-c1nc(C#N)c(N2CCN(c3cccc(Cl)c3)CC2)o1 do in these assays?
RGS4 act: inactive; MrgX1 ag: inactive; MrgX1 PAM: inactive; RGS4 inh: inactive; MrgX1 antagonist: inactive

How did N#Cc1c2n(cnc1=O)CCCCC2 do in these assays?
RGS4 act: inactive; MrgX1 ag: inactive; MrgX1 PAM: inactive; RGS4 inh: inactive; MrgX1 antagonist: -4.9*; MrgX1 antag conf: inactive; HEK293 Ca flux: inactive; HEK293 Ca counter: inactive; HEK293 Ca cntr2: inactive

How did CCOc1cc(/C=C2\NC(=S)N(c3c(C)n(C)n(-c4ccccc4)c3=O)C2=O)ccc1O do in these assays?
RGS4 act: inactive; MrgX1 ag: inactive; MrgX1 PAM: inactive; RGS4 inh: inactive; MrgX1 antagonist: inactive

How did O=c1/c(=C/c2ccccn2)sc2nc3ccccc3n12 do in these assays?
MrgX1 ag: inactive; MrgX1 PAM: inactive; MrgX1 antagonist: inactive

How did CCN=C1SC(C(=O)Nc2ccc(Cl)c(Cl)c2)CC(=O)N1CC (stereo not drawn) do in these assays?
RGS4 act: inactive; MrgX1 ag: inactive; MrgX1 PAM: inactive; RGS4 inh: inactive; MrgX1 antagonist: inactive

Results for CC(C)Oc1ccc(C(CCN)C2CCCCC2)cc1 (stereo not drawn) ?
RGS4 act: inactive; MrgX1 ag: inactive; MrgX1 PAM: inactive; RGS4 inh: inactive; MrgX1 antagonist: -4.7*; MrgX1 antag conf: inactive; HEK293 Ca flux: inactive; HEK293 Ca counter: inactive; HEK293 Ca cntr2: inactive

Results for O=C(NC(=S)Nc1ccccn1)c1cncc(Br)c1 ?
RGS4 act: inactive; MrgX1 ag: inactive; MrgX1 PAM: inactive; RGS4 inh: inactive; MrgX1 antagonist: inactive

How did COC(OC)c1ccnc(-c2ccc(OC(=O)c3ccccc3)cc2)n1 do in these assays?
RGS4 act: inactive; MrgX1 ag: inactive; MrgX1 PAM: inactive; RGS4 inh: inactive; MrgX1 antagonist: -9.2*; MrgX1 antag conf: inactive; HEK293 Ca flux: inactive; HEK293 Ca counter: inactive; HEK293 Ca cntr2: inactive

What do the screens show for `O=C(CCCn1c(SCc2cccc(F)c2)nc2ccccc2c1=O)NCC1CCCO1` (stereo not drawn)?
RGS4 act: inactive; MrgX1 ag: inactive; MrgX1 PAM: inactive; RGS4 inh: inactive; MrgX1 antagonist: -5.2*; MrgX1 antag conf: inactive; HEK293 Ca flux: inactive; HEK293 Ca counter: inactive; HEK293 Ca cntr2: inactive

How did c1ccc(Nc2ccccc2Nc2ccccn2)nc1 do in these assays?
RGS4 act: inactive; MrgX1 ag: inactive; MrgX1 PAM: inactive; RGS4 inh: inactive; MrgX1 antagonist: -4.7*; MrgX1 antag conf: 78%*; HEK293 Ca flux: inactive; HEK293 Ca counter: inactive; HEK293 Ca cntr2: inactive

Results for Cc1cc(Nc2cccc([N+](=O)[O-])c2)c2cccc(C)c2n1 ?
RGS4 act: inactive; MrgX1 ag: inactive; MrgX1 PAM: inactive; RGS4 inh: inactive; MrgX1 antagonist: inactive

What do the screens show for `CCCc1ncc(CN2CCCC(C(=O)Nc3ccc(-c4cccc(OC)c4)cc3)C2)cn1` (stereo not drawn)?
RGS4 act: inactive; MrgX1 ag: inactive; MrgX1 PAM: inactive; RGS4 inh: inactive; MrgX1 antagonist: inactive

How did CC1CCN(S(=O)(=O)c2cccc(C(=O)NCC3CCCO3)c2)CC1 (stereo not drawn) do in these assays?
RGS4 act: inactive; MrgX1 ag: inactive; MrgX1 PAM: inactive; RGS4 inh: inactive; MrgX1 antagonist: inactive

How did O=C(CSc1nnc(CNc2cccc(C(F)(F)F)c2)n1Cc1ccco1)NCc1ccco1 do in these assays?
RGS4 act: inactive; MrgX1 ag: inactive; MrgX1 PAM: inactive; RGS4 inh: inactive; MrgX1 antagonist: inactive

What do the screens show for `COc1cc(S(=O)(=O)Nc2ccc(C)cc2)ccc1N=Cc1c(C)[nH]n(-c2ccc(C)cc2)c1=O`?
RGS4 act: inactive; MrgX1 ag: inactive; MrgX1 PAM: inactive; RGS4 inh: inactive; MrgX1 antagonist: inactive

How did O=C(O)COc1ccc(Cl)cc1CO do in these assays?
RGS4 act: inactive; MrgX1 ag: inactive; MrgX1 PAM: inactive; RGS4 inh: inactive; MrgX1 antagonist: -4.7*; MrgX1 antag conf: inactive; HEK293 Ca flux: inactive; HEK293 Ca counter: inactive; HEK293 Ca cntr2: inactive

What do the screens show for `c1ccc(COc2ccc(OCCN3CCCC3)cc2)cc1`?
RGS4 act: inactive; MrgX1 ag: inactive; MrgX1 PAM: inactive; RGS4 inh: inactive; MrgX1 antagonist: inactive
